Data as given in ChEMBL document CHEMBL4814011, “Discovery of a novel class of inhaled dual pharmacology muscarinic antagonist and β2 agonist (MABA) for the treatment of chronic obstructive pulmonary disease (COPD)” (Bioorg Med Chem Lett, 2021).
Calls of active or inactive are those of the source. The rule behind the calls is not given here.

Columns and labels:
[1] = target: Muscarinic acetylcholine receptor M3 (Homo sapiens, UniProt P20309); test: Displacement of [3H]-N-methylscopolamine from human muscarinic M3 receptor
Sequence of Muscarinic acetylcholine receptor M3 (P20309 whole entry): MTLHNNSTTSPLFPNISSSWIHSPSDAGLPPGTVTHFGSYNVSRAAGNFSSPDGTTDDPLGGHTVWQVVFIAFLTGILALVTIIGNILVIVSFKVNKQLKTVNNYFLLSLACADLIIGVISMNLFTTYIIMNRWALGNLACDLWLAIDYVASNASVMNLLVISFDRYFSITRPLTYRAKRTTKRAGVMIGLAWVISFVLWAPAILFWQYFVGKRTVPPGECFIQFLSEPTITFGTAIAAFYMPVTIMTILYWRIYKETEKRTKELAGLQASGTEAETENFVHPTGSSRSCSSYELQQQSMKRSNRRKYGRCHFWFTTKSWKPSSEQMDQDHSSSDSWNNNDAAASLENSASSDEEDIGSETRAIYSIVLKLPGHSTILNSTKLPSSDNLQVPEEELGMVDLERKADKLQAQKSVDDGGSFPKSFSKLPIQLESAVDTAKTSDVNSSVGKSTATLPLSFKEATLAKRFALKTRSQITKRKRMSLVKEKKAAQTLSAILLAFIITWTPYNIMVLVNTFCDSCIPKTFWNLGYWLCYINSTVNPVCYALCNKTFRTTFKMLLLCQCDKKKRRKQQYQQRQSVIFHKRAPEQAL

[2] = target: Beta-2 adrenergic receptor (Homo sapiens, UniProt P07550); test: Displacement of 125I-cyanopindolol from human adrenergic beta2 receptor
Sequence of Beta-2 adrenergic receptor (P07550 whole entry): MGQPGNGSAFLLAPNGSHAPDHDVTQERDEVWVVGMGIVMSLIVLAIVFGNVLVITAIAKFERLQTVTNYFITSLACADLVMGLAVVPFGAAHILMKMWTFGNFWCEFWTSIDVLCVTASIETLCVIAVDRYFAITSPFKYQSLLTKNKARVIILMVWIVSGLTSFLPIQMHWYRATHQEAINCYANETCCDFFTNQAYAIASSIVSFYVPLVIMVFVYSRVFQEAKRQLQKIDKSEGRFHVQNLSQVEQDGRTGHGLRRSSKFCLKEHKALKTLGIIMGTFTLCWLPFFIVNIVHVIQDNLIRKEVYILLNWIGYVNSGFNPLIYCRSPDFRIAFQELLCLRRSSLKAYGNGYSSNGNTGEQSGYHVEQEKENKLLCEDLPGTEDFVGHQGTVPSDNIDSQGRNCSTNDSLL
How it was run: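 Radioligand binding on cloned human β2 adrenoceptor, with displacement of 125I-cyanopindolol.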

[3] = (§1) Antagonist activity at muscarinic M3 receptor in guinea pig trachea assessed as inhibition of carbachol-induced contraction; format: tissue-based, Cavia porcellus
How it was run: (§2)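 Isolated guinea pig tracheal tissue was contracted with the muscarinic agonist carbachol, and inhibition of contraction was scored. A parallel histamine (H1) challenge, opposed only by the β2 component, was used to estimate the β2 share.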

[4] = species: Cavia porcellus; test: Activity at muscarinic M3 and adrenergic beta2 in guinea pig trachea assessed as time taken for compound action by MABA assay; format: tissue-based
[5] = target: beta-2 adrenergic receptor (guinea pig); test: Agonist activity at beta-2 adrenergic receptor in guinea pig trachea assessed as inhibition of histamine-induced contraction
[6] = species: Cavia porcellus; test: as §1; format: tissue-based; how it was run: as §2
[7] = Protein binding in human plasma; format: ADME, cell-free; conditions: for fraction unbound: read-out: PPB (converted)
[8] = Protein binding in rat plasma; format: ADME, cell-free; conditions: for fraction unbound: read-out: PPB (converted)
[9] = In vivo agonist activity at adrenergic beta2 receptor in guinea pig assessed as reduction in acetylcholine/histamine-induced bronchoconstriction at 1 mg/kg, IT(Intratracheal) measured after 1 hr by Konzett-Roessler methodology relative to control; format: functional; conditions: Cavia porcellus, inhaled or nasal
[10] = In vivo agonist activity at adrenergic beta2 receptor in guinea pig assessed as reduction in acetylcholine/histamine-induced bronchoconstriction at 3 mg/kg, IT(Intratracheal) measured after 1 hr by Konzett-Roessler methodology relative to control; format: functional; conditions: Cavia porcellus, inhaled or nasal
[11] = In vivo agonist activity at adrenergic beta2 receptor in guinea pig assessed as reduction in acetylcholine/histamine-induced bronchoconstriction at 3 mg/kg, IT(Intratracheal) measured after 24 hrs by Konzett-Roessler methodology relative to control; format: functional; conditions: Cavia porcellus, inhaled or nasal
[12] = In vivo agonist activity at adrenergic beta2 receptor in guinea pig assessed as reduction in acetylcholine/histamine-induced bronchoconstriction at 1 mg/kg, IT(Intratracheal) measured after 24 hrs by Konzett-Roessler methodology relative to control; format: functional; conditions: Cavia porcellus, inhaled or nasal
[13] = Protein binding in guinea pig plasma; format: ADME, cell-free, Cavia porcellus

SMILES	Ki [1]	Ki [2]	pIC50 [3]	TIME ([4]; filed as modulator)	pIC50 [5]	TIME [4]	further results
O=C(NC(c1ccccc1)c1cccc(OCCCCCCNC[C@H](O)c2ccc(O)c3[nH]c(=O)ccc23)c1)O[C@H]1CN2CCC1CC2 (stereo partly specified)	316 pM	15.8 pM	9.9	< 2.25 h	9.8	–	–
O=C(NC(c1ccccc1)c1cccc(OCCCCCCCNC[C@H](O)c2ccc(O)c3[nH]c(=O)ccc23)c1)O[C@H]1CN2CCC1CC2 (stereo partly specified)	398 pM	100 pM	9.3	< 1.5 h	8.1	–	–
O=C(N[C@H](c1ccccc1)c1cccc(OCCCCCCNC[C@H](O)c2ccc(O)c3[nH]c(=O)ccc23)c1)O[C@H]1CN2CCC1CC2	3980 pM	39.8 pM	–	–	–	–	pIC50 [6]: inactive
O=C(N[C@@H](c1ccccc1)c1cccc(OCCCCCCNC[C@H](O)c2ccc(O)c3[nH]c(=O)ccc23)c1)O[C@H]1CN2CCC1CC2	126 pM	501 pM	–	–	–	–	pIC50 [6]: inactive
O=C(N[C@@H](c1ccccc1)c1ccc(-c2cccc(OCc3ccc(C(=O)N(CCCNC[C@H](O)c4ccc(O)c5[nH]c(=O)ccc45)Cc4ccccc4)cc3)c2)cc1)O[C@H]1CN2CCC1CC2	126 pM	100 pM	8.7	–	9	> 3 h	fraction unbound [7]: < 0.01; fraction unbound [8]: 0.03; inhibition in vivo at 1 mg/kg [9]: 27%; inhibition in vivo at 3 mg/kg [10]: 63%; inhibition in vivo at 3 mg/kg [11]: 20%
O=C(NC(c1ccccc1)c1ccc(OCCCCCCCCCNC[C@H](O)c2ccc(O)c3[nH]c(=O)ccc23)cc1)O[C@H]1CN2CCC1CC2 (stereo partly specified)	10000 pM	251 pM	8.3	–	7.3	> 4.5 h	–
O=C(NC(c1ccccc1)c1cccc(OCCCCCCCCNC[C@H](O)c2ccc(O)c3[nH]c(=O)ccc23)c1)O[C@H]1CN2CCC1CC2 (stereo partly specified)	158 pM	200 pM	8.7	< 1.5 h	7.8	–	–
O=C(N[C@@H](c1ccccc1)c1ccc(-c2cccc(OCc3ccc(C(=O)NCCCNC[C@H](O)c4ccc(O)c5[nH]c(=O)ccc45)cc3)c2)cc1)O[C@H]1CN2CCC1CC2	100 pM	12.6 pM	9.7	–	9.8	> 4.5 h	fraction unbound [7]: 0.05; fraction unbound [8]: 0.05
O=C(NC(c1ccccc1)c1cccc(OCCCCCNC[C@H](O)c2ccc(O)c3[nH]c(=O)ccc23)c1)O[C@H]1CN2CCC1CC2 (stereo partly specified)	398 pM	25.1 pM	8.5	< 0.75 h	9	–	–
O=C(NC(c1ccccc1)c1ccccc1)O[C@H]1CN2CCC1CC2	1260 pM	–	–	–	–	–	–
O=C(N[C@@H](c1ccccc1)c1cccc(OCc2ccc(CCNC[C@H](O)c3ccc(O)c4[nH]c(=O)ccc34)cc2)c1)O[C@H]1CN2CCC1CC2	–	–	9.3	–	9.1	> 4.5 h	PPB [7]: 98%; PPB [8]: 98%; inhibition in vivo at 1 mg/kg [9]: 20%; inhibition in vivo at 3 mg/kg [10]: 67%; inhibition in vivo at 1 mg/kg [12]: 42%; inhibition in vivo at 3 mg/kg [11]: 35%; PPB [13]: 99%
CCN(CCCNC[C@H](O)c1ccc(O)c2[nH]c(=O)ccc12)C(=O)c1ccc(COc2cccc(-c3ccc([C@@H](NC(=O)O[C@H]4CN5CCC4CC5)c4ccccc4)cc3)c2)cc1	251 pM	50.1 pM	9.5	–	9.5	> 3.75 h	fraction unbound [7]: 0.04; fraction unbound [8]: 0.06
O=C(NC(c1ccccc1)c1cccc(OCCCCCCCCCNC[C@H](O)c2ccc(O)c3[nH]c(=O)ccc23)c1)O[C@H]1CN2CCC1CC2 (stereo partly specified)	251 pM	200 pM	7.5	–	7.3	> 4.5 h	–
